Values after ≈ are worked out from the molar mass of the structure shown. “Also recorded” adds a separate entry of the source.
Tests used:
[1] = system: CYP24A1 mRNA in HEK293T cells; experiment: CYP24A1 mRNA levels by quantitative PCR; type: cell-based
[2] = system: C. albicans ATCC 10231; experiment: Minimum inhibitory concentration; type: cell-based; settings: Candida albicans, ATCC10231, read-out: Minimum inhibitory concentration (MIC) C. albicans ATCC 10231
Method in brief: (§1)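 Exponential-phase yeast were washed three times in PBS and suspended at 1 × 10^3 CFU/mL in RPMI 1640. Test compound and fluconazole comparator were twofold serially diluted in microplates, each concentration in triplicate wells. Growth was read as OD600, from which the MIC was determined.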

[3] = system: C. albicans ATCC 14053; experiment: Minimum inhibitory concentration; type: cell-based; settings: Candida albicans, ATCC14053, read-out: Minimum inhibitory concentration (MIC) C. albicans ATCC 14053
Method in brief: as §1

[4] = system: C. albicans ATCC 24433; experiment: Activity against additional fungal strains; type: cell-based; settings: Table 2; no quantity or unit printed
Method in brief: (§2)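 Fungi in exponential phase were washed three times in PBS and resuspended at 1 × 10^3 CFU mL−1 in RPMI 1640. Test compound and fluconazole were serially diluted twofold in 96-well plates, in triplicate wells per concentration. MIC was derived from OD600 readings.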

[5] = system: C. albicans ATCC 10231 biofilm; experiment: Inhibition of biofilm formation; type: cell-based; settings: in vitro
Method in brief: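 Exponential-phase fungi at 1 × 10^6 CFU mL−1 in RPMI 1640 were allowed to adhere for 1.5 h at 37 °C, then washed twice with PBS. Fresh RPMI containing graded concentrations of test compound was added for 24 h at 37 °C in the dark. Adherent cells were stained for 3 h at 37 °C and OD was read. Results are given as % inhibition of formation.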

[6] = system: C. albicans ATCC 10231; experiment: Time–kill kinetics; type: cell-based; settings: 8 × MIC, after 8 h
Method in brief: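 C. albicans in exponential phase was diluted to 1.5 × 10^6 cells per mL in RPMI 1640, in 5 mL tubes. Drug was added and tubes were shaken at 200 rpm and 30 °C. 100 μL aliquots went to microtiter wells, were incubated at 37 °C, and OD600 was read to estimate cell concentration.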

[7] = system: C. albicans ATCC 10231; experiment: Drug-resistance study; type: cell-based; settings: after 28 serial passages
Method in brief: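 Resistance development in C. albicans: the MIC of the test compound was first determined by the fungal broth microdilution method, then that determination was repeated continuously over 28 days.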

[8] = Cytotoxicity, CCK-8 assay; type: cell-based; settings: human, Caco-2
[9] = system: FO MYA 3461; experiment: Activity against additional fungal strains; type: cell-based; settings: Table 2; no quantity or unit printed
Method in brief: as §2

[10] = system: various bacteria and fungi; experiment: Broad-spectrum antibacterial and antifungal MIC; type: cell-based; settings: read-out: MIC (broad-spectrum antibacterial and antifungal activity)
[11] = Cytotoxicity, CCK-8 assay; type: cell-based; settings: human, HUVECs (human umbilical vein endothelial cells)
[12] = system: C. albicans ATCC 10231 biofilm; experiment: Biofilm eradication; type: cell-based; settings: in vitro
Method in brief: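 Overnight C. albicans was adjusted to 1 × 10^6–10^7 CFU mL−1 and grown statically for 24 h at 37 °C to give mature biofilms. After two PBS rinses, biofilms were treated with test compound in fresh medium for 24 h at 37 °C; amphotericin B was the positive control and medium alone the negative control. Staining used 0.1% crystal violet for 15 min, then 95% ethanol solubilisation and OD590. Eradication (%) = [1 − OD_test/OD_negative] × 100.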

[13] = system: F. solani 46492; experiment: Activity against additional fungal strains; type: cell-based; settings: Table 2; no quantity or unit printed
Method in brief: as §2

[14] = system: A. brasiliensis TCC 16404; experiment: Activity against additional fungal strains; type: cell-based; settings: Table 2; no quantity or unit printed
Method in brief: as §2

[15] = system: F. solani 52628; experiment: Activity against additional fungal strains; type: cell-based; settings: Table 2; no quantity or unit printed
Method in brief: as §2

[16] = Calcein leakage assay; settings: liposomes mimicking fungal membranes
Method in brief: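 Large unilamellar vesicles of DOPC/DOPE/PI (2:1:1) with 15 wt% ergosterol were made by film hydration in 80 mM calcein, 50 mM HEPES, 100 mM NaCl, 0.3 mM EDTA, pH 7.4. They were freeze–thawed 10×, extruded through 100 nm filters, gel-filtered, and quantified by total phosphorus. Test compound was added in HEPES buffer with 5% DMF. Read at ex 490/em 520 nm; % leakage = (Ft−Fmin)/(Fmax−Fmin)×100, with Fmax from 1% Triton X-100.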

[17] = target: T1, CYP24A1 (Homo sapiens, UniProt Q07973); experiment: CYP24-inhibition assay; type: biochemical
T1 sequence (Q07973 36-514): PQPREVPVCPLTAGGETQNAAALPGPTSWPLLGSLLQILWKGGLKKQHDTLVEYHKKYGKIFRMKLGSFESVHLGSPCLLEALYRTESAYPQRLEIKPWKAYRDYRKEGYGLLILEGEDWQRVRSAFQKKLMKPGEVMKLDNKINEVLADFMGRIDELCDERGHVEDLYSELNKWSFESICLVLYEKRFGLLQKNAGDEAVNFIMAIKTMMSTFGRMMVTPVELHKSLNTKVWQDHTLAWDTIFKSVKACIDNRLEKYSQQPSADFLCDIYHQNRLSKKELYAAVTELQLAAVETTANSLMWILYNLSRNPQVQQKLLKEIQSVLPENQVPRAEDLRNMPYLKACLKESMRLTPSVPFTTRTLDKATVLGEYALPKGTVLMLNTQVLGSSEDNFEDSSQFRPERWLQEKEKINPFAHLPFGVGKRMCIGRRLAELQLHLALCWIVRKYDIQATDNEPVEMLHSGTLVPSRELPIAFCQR
Method in brief: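 Reconstituted system: 5 nM CYP24, 0.5 μM adrenodoxin and 0.05 μM adrenodoxin reductase in 100 mM Tris–HCl pH 7.4 with 1 mM EDTA. Test compound (50–200 μM) was preincubated for 15 min at room temperature. 5 μM 1,25-D3 and 1 mM NADPH were then added for 10 min at 37 °C. The reaction was stopped with 4 volumes of chloroform/methanol 3:1, and conversion was measured by C18 HPLC with UV detection at 265 nm.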

[18] = system: rabbit red blood cells; experiment: Hemolysis assay; type: cell-based
Method in brief: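 Rabbit erythrocytes (4% v/v in PBS) were mixed 1:1 with test compound in PBS, giving final concentrations of 2–256 μg mL−1, and incubated for 1 h at 37 °C. Samples were centrifuged at 1000g for 5 min and supernatant A490 was read. Controls were 1% Triton X-100 and PBS. Hemolysis (%) = [(sample − PBS)/(Triton − PBS)] × 100, in triplicate.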

[19] = system: C. albicans ATCC 90028; experiment: Activity against additional fungal strains; type: cell-based; settings: Table 2; no quantity or unit printed
Method in brief: as §2

[20] = system: metabolic clearance of 1,25(OH)2D3 in HEK293T cells; experiment: Retention of 1,25; type: cell-based; settings: 10^−7 M compound; after 24 h; LC-MS/MS
[21] = system: C. albicans ATCC 10231; experiment: SYTOX Green membrane integrity assay; type: cell-based; settings: 4 × MIC; over 20 min
Method in brief: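 Overnight C. albicans was washed three times in PBS and set to OD600 0.2 in PBS. Cells were loaded with 0.3 μM SYTOX Green in the dark. Once the signal plateaued, test compound in PBS/DMF (final DMF 0.5%) was added. Fluorescence (ex 504 nm, em 523 nm) was monitored continuously for 1–2 h.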

## C=C1/C(=C\C=C2/CCC[C@]3(C)[C@@H]([C@H](C)CCCC(C)(C)O)CC[C@@H]23)C[C@@H](O)C[C@@H]1O [1,25(OH)2D3, 1,25-dihydroxyvitamin D3, reference compound]
[1]; 10^−9 M, 24 h, HEK293T cells
  CYP24A1 mRNA levels, 1,25(OH)2D3 alone: significantly increased

## Cc1ccc(C=Nc2nc[nH]n2)c(O)c1 [3a, 2-{[(1H-1,2,4-Triazol-3-yl)imino]methyl}-5-methylphenol]
[2]
  MIC: 64 µg/mL (≈ 316 µM)
[3]
  MIC: 128 µg/mL (≈ 633 µM)

## O=[N+]([O-])c1ccc(C=Nc2nc[nH]n2)c(O)c1 [3b, 2-{[(1H-1,2,4-Triazol-3-yl)imino]methyl}-5-nitrophenol]
[2]
  MIC: 64 µg/mL (≈ 274 µM)
[3]
  MIC: 64 µg/mL (≈ 274 µM)

## Oc1ccc(O)c(C=Nc2ncn[nH]2)c1 [3c, 2-{[(1H-1,2,4-Triazol-5-yl)imino]methyl}benzene-1,4-diol]
[4]
  Interaction against varied fungal strains: C. albicans ATCC 24433: 16
[5]
  Inhibition of C. albicans biofilm formation: effectively inhibited
[6]
  Time–kill: growth of C. albicans ATCC 10231: complete inhibition
[2]
  MIC: 16 µg/mL (≈ 78.4 µM)
[7]
  Increase of MIC value in resistance development: no more than 8 fold
[1]; 3c 10^−10 M + 1,25(OH)2D3 10^−9 M, 24 h, relative to 1,25(OH)2D3 alone
  CYP24A1 mRNA expression, co-treatment with 1,25(OH)2D3: markedly enhanced
[1]; 10^−7 M, HEK293T cells, versus solvent control
  CYP24A1 mRNA expression, compound alone: did not affect; also recorded: did not alter
[1]; cellular models, combined with 1,25(OH)2D3
  Up-regulation of CYP24A1 mRNA levels when combined with 1,25(OH)2D3: approximately twofold
[8]
  viability at 24 h, 64 μg mL^−1: > 95%
  viability at 24 h, 128 μg mL^−1: > 80%
[9]
  Interaction against varied fungal strains: FO MYA 3461: 32
[10]
  MIC: 16 µg/mL (≈ 78.4 µM)
[11]
  viability at 24 h, 64 μg mL^−1: > 95%
  viability at 24 h, 128 μg mL^−1: > 80%
[12]
  Disruption of pre-formed mature biofilms: significantly disrupted
[13]
  Interaction against varied fungal strains: F. solani 46492: 32
[14]
  Interaction against varied fungal strains: A. brasiliensis TCC 16404: 32
[15]
  Interaction against varied fungal strains: F. solani 52628: 32
[3]
  MIC: 16 µg/mL (≈ 78.4 µM)
[16]
  Calcein leakage from LUVs: induced leakage of the contents in a dose-dependent manner
[17]
  IC50: 202 µM
[17]; read-out: Inhibition of CYP24A1
  inhibition at 100 µM: 32%
[18]; 16–128 μg mL^−1, 37 °C, 1 h
  Hemolysis of rabbit red blood cells: no significant hemolysis
[18]; rabbit red blood cells
  Half hemolytic concentration (HC50): > 256 µg/mL
[19]
  Interaction against varied fungal strains: C. albicans ATCC 90028: 16
[20]
  Average concentration of 1,25(OH)2D3 remaining in HEK293T cell culture: 495 pM
[21]
  SYTOX Green fluorescence (membrane integrity): gradual increase in fluorescence

## Oc1ccc(Cl)cc1C=Nc1ncn[nH]1 [3d, 2-{[(1H-1,2,4-Triazol-5-yl)imino]methyl}-4-chlorophenol]
[2]
  MIC: 128 µg/mL (≈ 575 µM)
[3]
  MIC: 128 µg/mL (≈ 575 µM)

## CS(=O)(=O)c1ccc(C=Nc2ncn[nH]2)cc1 [3e, 1-[4-(Methylsulfonyl)phenyl]-N-(1H-1,2,4-triazol-5-yl)methanimine]
[2]
  MIC: 128 µg/mL (≈ 511 µM)
[3]
  MIC: 128 µg/mL (≈ 511 µM)

## C(=Nc1ncn[nH]1)c1ccc(-c2ccccc2)cc1 [3f, 1-[(1,1′-Biphenyl)-4-yl]-N-(1H-1,2,4-triazol-5-yl)methanimine]
[2]
  MIC: 128 µg/mL (≈ 516 µM)
[3]
  MIC: 128 µg/mL (≈ 516 µM)

Source: article PMC12530853 (RSC Advances, 2025)
